The text below walks through data of ChEMBL document CHEMBL1146021, “Calcium channel antagonists discovered by a multidisciplinary approach” (J Med Chem, 2006).

The species entered for assay [1] is Cavia porcellus. The experiment in a line: Vasorelaxant activity assessed as inhibition of calcium-induced contraction of potassium ion-depolarized guinea pig aortic strips at 500 uM. It counts as functional, Aorta. Also noted: scale not given: the % may be the effect or the level left. The gist of the method:
(§1)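 Helicoidal guinea-pig aortic strips in aerated PSS at 35 °C, contracted with 80 mM KCl (K+ substituted for Na+). At plateau (about 45 min), compounds added cumulatively at 0.1-500 μM in DMSO vehicle. Relaxation measured isometrically. IC50 by Probit analysis, n = 6-8.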

The species entered for assay [2] is Cavia porcellus. The experiment in a line: Negative inotropic activity in guinea pig left atrium at 1 uM. It counts as functional, Cardiac atrium. The gist of the method: (§2)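 Guinea-pig left atria driven at 1 Hz (0.6-0.8 ms pulses, about 50% threshold voltage) in PSS, 35 °C, pH 7.4, 95% O2/5% CO2. Isometric tension recorded. Cumulative concentrations 0.01-100 μM in DMSO (≤0.3%), each to steady state. Percent decrease in developed tension, n = 4-6. EC50 by Probit analysis.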

For assay [3], the species on record is Cavia porcellus. The assay can be described thus: Negative inotropic activity in guinea pig left atrium. It counts as functional. The settings on record: Cardiac atrium. Summed up: as §2
The species entered for assay [4] is Cavia porcellus. The assay can be described thus: Negative chronotropic activity in guinea pig right atrium at 10 uM. It counts as functional, Cardiac atrium. The gist of the method: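 Spontaneously beating guinea-pig right atria in PSS, 35 °C, pH 7.4, 95% O2/5% CO2. Cumulative concentrations 0.01-100 μM in DMSO (≤0.3% in bath), each to steady state. Rate decrease taken as percent of control (pretreatment 170-195 beats/min), n = 6-8. EC30 by Probit analysis.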

The species named for assay [5] is Cavia porcellus. The assay can be described thus: Vasorelaxant activity assessed as inhibition of calcium-induced contraction of potassium ion-depolarized guinea pig aortic strips. It counts as functional. The settings on record: Aorta. The gist of the method: as §1
The species named for assay [6] is Cavia porcellus. The assay can be described thus: Negative chronotropic activity in guinea pig right atrium at 500 uM. It counts as functional, Cardiac atrium.
Assay [7] is filed under the species Cavia porcellus. The experiment in a line: Vasorelaxant activity assessed as inhibition of calcium-induced contraction of potassium ion-depolarized guinea pig aortic strips at 100 uM. It counts as functional, Aorta. Also noted: scale not given: the % may be the effect or the level left. Summed up: as §1
The species named for assay [8] is Cavia porcellus. The experiment in a line: Negative inotropic activity in guinea pig left atrium at 500 uM. It counts as functional, Cardiac atrium.

A word on the EC50: it is the midpoint of the concentration-response curve. One may read the IC50 as the concentration at which inhibition is half-maximal. `C=CCN(c1ccccc1)S(=O)(=O)c1ccc(Cl)cc1`: the Activity in assay [1] was 54%; in assay [2], 73%; in assay [4], 5%. The EC50 in assay [3] was 0.31 µM. Besides, in assay [5], the IC50 is 17.7 µM.
For the compound `O=S(=O)(c1ccc(Cl)cc1)N(Cc1ccsc1)S(=O)(=O)c1ccc(Cl)cc1`, the values for the Activity in assay [6], in assay [7] and in assay [8] were 7%, 9% and 71%, respectively. Moreover, in assay [3], the half-maximal effective concentration (EC50) stood at 2.55 µM.
